From ChEMBL document CHEMBL5038619, “Interfering with the Tumor-Immune Interface: Making Way for Triazine-Based Small Molecules as Novel PD-L1 Inhibitors” (J Med Chem, 2021)
Activity calls are given as the source filed them. The calls are words filed in the database; no cut-off is given here.

What was measured:
PC-9 [1] = assay: Cytotoxicity against human PC-9 cells assessed as reduction in cell viability at 100 uM for 48 hrs by CCK-8 assay; assay type: toxicity, cell-based; conditions: pc-9, 48 h
In short: (§1)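 Cells were seeded at 1×10^4/well in triplicate and exposed to 0.1–100 μM compound with DMSO held at 0.02% in all wells. Untreated wells served as reference. After 24 or 48 h at 37 °C, 5% CO2, viability was read by CCK-8 at 450 nm (reference 600 nm). Results are percent survival versus untreated, mean ± SD of three independent experiments in triplicate.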

[2] = target: T1, Programmed cell death protein 1/Programmed cell death 1 ligand 1 (Homo sapiens, UniProt Q9NZQ7); assay: Inhibition of human recombinant PD-1/PDL-1 interaction measured by HTRF assay; assay type: protein-complex assay
[3] = Cytotoxicity against human PBMC cells assessed as reduction in cell viability at 10 uM for 24 hrs by CCK-8 assay; assay type: toxicity, cell-based; in short: as §1
HaCaT [4] = assay: Cytotoxicity against human HaCaT cells assessed as reduction in cell viability at 10 uM for 24 hrs by CCK-8 assay; assay type: toxicity, cell-based; in short: as §1
PC-9 [5] = assay: Cytotoxicity against human PC-9 cells assessed as reduction in cell viability at 10 uM for 24 hrs by CCK-8 assay; assay type: toxicity, cell-based; conditions: pc-9, 24 h; in short: as §1
HCC827 [6] = assay: Cytotoxicity against human HCC827 cells assessed as reduction in cell viability at 10 uM for 24 hrs by CCK-8 assay; assay type: toxicity, cell-based; conditions: hcc827, 24 h; in short: as §1
[7] = Cytotoxicity against human PBMC cells assessed as reduction in cell viability at 10 uM for 48 hrs by CCK-8 assay; assay type: toxicity, cell-based; in short: as §1
HaCaT [8] = assay: Cytotoxicity against human HaCaT cells assessed as reduction in cell viability at 10 uM for 48 hrs by CCK-8 assay; assay type: toxicity, cell-based; in short: as §1
PC-9 [9] = assay: Cytotoxicity against human PC-9 cells assessed as reduction in cell viability at 10 uM for 48 hrs by CCK-8 assay; assay type: toxicity, cell-based; conditions: pc-9, 48 h; in short: as §1
HCC827 [10] = assay: Cytotoxicity against human HCC827 cells assessed as reduction in cell viability at 10 uM for 48 hrs by CCK-8 assay; assay type: toxicity, cell-based; conditions: hcc827, 48 h; in short: as §1
HaCaT [11] = assay: Cytotoxicity against human HaCaT cells assessed as reduction in cell viability at 100 uM for 24 hrs by CCK-8 assay; assay type: toxicity, cell-based; in short: as §1
PC-9 [12] = assay: Cytotoxicity against human PC-9 cells assessed as reduction in cell viability at 100 uM for 24 hrs by CCK-8 assay; assay type: toxicity, cell-based; conditions: pc-9, 24 h; in short: as §1
HCC827 [13] = assay: Cytotoxicity against human HCC827 cells assessed as reduction in cell viability at 100 uM for 24 hrs by CCK-8 assay; assay type: toxicity, cell-based; conditions: hcc827, 24 h; in short: as §1
[14] = Cytotoxicity against human PBMC cells assessed as reduction in cell viability at 100 uM for 48 hrs by CCK-8 assay; assay type: toxicity, cell-based; in short: as §1
HaCaT [15] = assay: Cytotoxicity against human HaCaT cells assessed as reduction in cell viability at 100 uM for 48 hrs by CCK-8 assay; assay type: toxicity, cell-based; in short: as §1
HCC827 [16] = assay: Cytotoxicity against human HCC827 cells assessed as reduction in cell viability at 100 uM for 48 hrs by CCK-8 assay; assay type: functional, cell-based; in short: as §1
PC-9 [17] = assay: Immunomodulatory activity in human PC9 cells expressing PD-L1 assessed as morphological changes at 1 uM measured after 48 hrs by phase-contrast microscopy; assay type: functional, cell-based
HCC827 [18] = assay: Immunomodulatory activity in human HCC827 cells expressing PD-L1 co-cultured stimulated PMBC cells assessed as IFN-gamma release level at 1 uM measured after 48 hr by ELISA; assay type: functional, cell-based
In short: (§2)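 Co-culture: PC9 or HCC827 cells (2×10^5/well) plus 2×10^6 PBMCs, 1 μM compound, then anti-CD3/anti-CD28 TransAct (1 μg/mL each) 1 h later. After 48 h, IFN-γ in the medium was measured by sandwich ELISA (450 nm). Values are mean ± SD of three independent experiments in triplicate; two-sided t-test.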

PC-9 [19] = assay: Immunomodulatory activity in human PC9 cells expressing PD-L1 co-cultured stimulated PMBC cells assessed as morphological changes at 1 uM measured after 48 hrs by phase-contrast microscopy; assay type: functional, cell-based
In short: (§3)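 PC9 or HCC827 cells (2×10^5/well, 24 h) were co-cultured with 2×10^6 PBMCs. Compound was added at 1 μM, and 1 h later PBMCs were stimulated with anti-CD3/anti-CD28 TransAct (1 μg/mL each). Controls were unstimulated PBMCs and untreated cancer cells. After 48 h, phase-contrast microscopy was used to look for junction disruption, nuclear swelling, vacuolization, cytosol shrinkage and membrane rupture.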

HCC827 [20] = assay: Immunomodulatory activity in human HCC827 cells expressing PD-L1 assessed as morphological changes at 1 uM measured after 48 hrs by phase-contrast microscopy; assay type: functional, cell-based
HCC827 [21] = assay: Immunomodulatory activity in human HCC827 cells expressing PD-L1 co-cultured stimulated PMBC cells assessed as morphological changes at 1 uM measured after 48 hrs by phase-contrast microscopy; assay type: functional, cell-based; in short: as §3
PC-9 [22] = assay: Immunomodulatory activity in human PC9 cells expressing PD-L1 co-cultured stimulated PMBC cells assessed as IFN-gamma release level at 1 uM measured after 48 hr by ELISA; assay type: functional, cell-based; in short: as §2
HCC827 [23] = assay: Immunomodulatory activity in human HCC827 cells expressing PD-L1 co-cultured stimulated PMBC cells assessed as reduction in cell viability at 1 uM for 48 hr by CCK8 assay; assay type: functional, cell-based
In short: (§4)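 PC9 or HCC827 cells were co-cultured 48 h with PBMCs, treated with 1 μM compound and stimulated 1 h later with anti-CD3/anti-CD28 (1 μg/mL each). PBMCs were then removed by PBS washes and viability of the remaining cancer cells was read by CCK-8. Results are percent survival versus untreated, mean ± SD of three independent experiments in triplicate.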

PC-9 [24] = assay: Immunomodulatory activity in human PC9 cells expressing PD-L1 co-cultured stimulated PMBC cells assessed as reduction in cell viability at 1 uM for 48 hr by CCK8 assay; assay type: functional, cell-based; in short: as §4
PC-9 [25] = assay: Immunomodulatory activity in human PC9 cells expressing PD-L1 co-cultured stimulated PMBC cells assessed as induction of apoptosis at 1 uM for 48 hr by Annexin V-FITC and propidium iodide based flow cytometry; assay type: functional, cell-based
In short: (§5)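 In the same PBMC/cancer-cell co-culture (1 μM compound for 1 h before TransAct anti-CD3/CD28 stimulation, 1 μg/mL each), cells were harvested after 48 h. They were stained with annexin V-FITC/PI and analysed by flow cytometry. Results are mean fraction of annexin V+ cells ± SD, three independent experiments.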

HCC827 [26] = assay: Immunomodulatory activity in human HCC827 cells expressing PD-L1 co-cultured stimulated PMBC cells assessed as induction of apoptosis at 1 uM for 48 hr by Annexin V-FITC and propidium iodide based flow cytometry; assay type: functional, cell-based; in short: as §5
[27] = target: Programmed cell death 1 ligand 1 (Homo sapiens) (UniProt Q9NZQ7); conditions: dose 32.0 µM
[28] = target: T1, Programmed cell death protein 1/Programmed cell death 1 ligand 1; assay: Inhibition of PD-1/PDL-1 (unknown origin) binding; assay type: protein-complex assay
[29] = target: Programmed cell death 1 ligand 1 (Homo sapiens) (UniProt Q9NZQ7); assay: Binding affinity to human PD-L1 expressing on exosomes assessed as decrease in […] intensity at 0.5 mM by STD-NMR spectroscopy
[30] = target: Programmed cell death 1 ligand 1 (Homo sapiens) (UniProt Q9NZQ7); assay: Binding affinity to human PD-L1 expressing on exosomes assessed as decrease in […] intensity at 0.5 mM by WL-NMR spectroscopy
[31] = Cytotoxicity against human PBMC cells assessed as reduction in cell viability at 100 uM for 24 hrs by CCK-8 assay; assay type: toxicity, cell-based; in short: as §1

Chain of Programmed cell death 1 ligand 1 (Homo sapiens) (Q9NZQ7 whole entry): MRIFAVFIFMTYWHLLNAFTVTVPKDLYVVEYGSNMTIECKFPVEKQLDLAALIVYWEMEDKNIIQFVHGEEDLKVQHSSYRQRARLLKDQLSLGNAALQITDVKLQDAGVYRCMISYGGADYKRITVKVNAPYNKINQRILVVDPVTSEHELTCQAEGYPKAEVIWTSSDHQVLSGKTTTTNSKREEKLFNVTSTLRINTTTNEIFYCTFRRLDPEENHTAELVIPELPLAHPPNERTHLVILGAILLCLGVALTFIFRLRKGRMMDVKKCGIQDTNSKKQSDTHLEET
T1 sequence (Q15116 whole entry): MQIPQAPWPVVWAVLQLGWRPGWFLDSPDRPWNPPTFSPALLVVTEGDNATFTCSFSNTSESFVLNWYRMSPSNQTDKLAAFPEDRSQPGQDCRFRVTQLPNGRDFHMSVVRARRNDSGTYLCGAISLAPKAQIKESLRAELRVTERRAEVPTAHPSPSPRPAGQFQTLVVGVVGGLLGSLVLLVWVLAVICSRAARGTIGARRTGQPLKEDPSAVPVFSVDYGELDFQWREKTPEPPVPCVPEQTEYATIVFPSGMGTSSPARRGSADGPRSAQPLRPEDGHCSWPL
T1 sequence (Q9NZQ7 whole entry): as the sequence (Q9NZQ7 whole entry) above

CC(=O)NCCNc1ncnc(OCc2cccc(-c3ccccc3)c2C)n1
Activity (PC-9 [1]): Toxic | IC50 [2]: 115 nM | Activity [3]: Non-Toxic | Activity (HaCaT [4]): Non-Toxic | Activity (PC-9 [5]): Non-Toxic | Activity (HCC827 [6]): Non-Toxic | Activity [7]: Non-Toxic | Activity (HaCaT [8]): Non-Toxic | Activity (PC-9 [9]): Non-Toxic | Activity (HCC827 [10]): Non-Toxic | Activity (HaCaT [11]): Toxic | Activity (PC-9 [12]): Toxic | Activity (HCC827 [13]): Toxic | Activity [14]: Toxic | Activity (HaCaT [15]): Toxic | Activity (HCC827 [16]): Toxic | Activity (PC-9 [17]): inactive | Activity (HCC827 [18]): Active | Activity (PC-9 [19]): Active | Activity (HCC827 [20]): inactive | Activity (HCC827 [21]): Active | Activity (PC-9 [22]): Active | Activity (HCC827 [23]): Active | Activity (PC-9 [24]): Active | Activity (PC-9 [25]): Active | Activity (HCC827 [26]): Active | Tm [27]: 49 °C

Cc1c(COc2ncnc(NCCS(N)(=O)=O)n2)cccc1-c1ccccc1
IC50 [2]: 551 nM

Cc1c(COc2ccc(CN[C@H](CO)C(=O)O)c(OCc3cncc(C#N)c3)n2)cccc1-c1ccccc1
IC50 [28]: 12 nM

Cc1c(COc2ccc(CN3CCCC[C@H]3C(=O)NCCN)c(OCc3cccc(C#N)c3)c2)cccc1-c1ccccc1
IC50 [28]: 9.1 nM

CC(C)(C)OC(=O)NCCNc1nc(OCc2ccccc2)nc(N2CCC[C@H]2C(=O)NCc2ccccc2)n1
IC50 [2]: > 5000 nM

COC(=O)[C@H](Cc1c[nH]cn1)Nc1nc(OCc2cccc(C#N)c2)nc(OCc2cccc(-c3ccccc3)c2C)n1
IC50 [2]: > 5000 nM

O=C(O)[C@@H]1CCCCN1Cc1ccc(OCc2cccc(-c3ccccc3)c2Br)c(Br)c1
IC50 [28]: 15 nM

Cc1c(COc2nc(N[C@@H](Cc3c[nH]cn3)C(=O)O)nc(OCc3cccc(C#N)c3)n2)cccc1-c1ccccc1
IC50 [2]: > 5000 nM

Cc1c(COc2ccc(CNCCO)n3cnnc23)cccc1-c1ccc2c(c1)OCCO2
IC50 [28]: 92.3 nM

Cc1c(COc2ncnc(NCCNS(C)(=O)=O)n2)cccc1-c1ccccc1
IC50 [2]: 241 nM

COC(=O)[C@H](Cc1c[nH]cn1)Nc1ncnc(OCc2cccc(-c3ccccc3)c2C)n1
Activity [29]: Active | Activity [30]: Active

CC(=O)NCCCNc1ncnc(OCc2cccc(-c3ccccc3)c2C)n1
IC50 [2]: 2150 nM

COc1nc(NCCNC(C)=O)nc(OCc2cccc(-c3ccccc3)c2C)n1
IC50 [2]: 1530 nM

CC(=O)NCCNc1nc(C)nc(OCc2cccc(-c3ccccc3)c2C)n1
IC50 [2]: > 5000 nM

COc1nc(OCc2cccc(-c3ccccc3)c2C)ccc1CNCCNC(C)=O
Activity (PC-9 [1]): Toxic | Activity [3]: Non-Toxic | Activity (HaCaT [4]): Non-Toxic | Activity (PC-9 [5]): Non-Toxic | Activity (HCC827 [6]): Non-Toxic | Activity [7]: Non-Toxic | Activity (HaCaT [8]): Non-Toxic | Activity (PC-9 [9]): Non-Toxic | Activity (HCC827 [10]): Non-Toxic | Activity [31]: Toxic | Activity (HaCaT [11]): Toxic | Activity (PC-9 [12]): Toxic | Activity (HCC827 [13]): Toxic | Activity [14]: Toxic | Activity (HaCaT [15]): Toxic | Activity (HCC827 [16]): Toxic | Activity (PC-9 [17]): inactive | Activity (HCC827 [18]): Active | Activity (PC-9 [19]): Active | Activity (HCC827 [20]): inactive | Activity (HCC827 [21]): Active | Activity (PC-9 [22]): Active | Activity (HCC827 [23]): Active | Activity (PC-9 [24]): Active | Activity (PC-9 [25]): Active | Activity (HCC827 [26]): Active | Tm [27]: 53 °C

CC(=O)NCCNc1nc(O)nc(OCc2cccc(-c3ccccc3)c2C)n1
IC50 [2]: > 5000 nM

COc1cc(C(=O)N2CCC3C(c4ccccc4)=CC=CC32)ccc1CNCCO (configuration not stated)
IC50 [28]: 132 nM

Cc1c(COc2ncnc(N[C@@H](Cc3c[nH]cn3)C(=O)O)n2)cccc1-c1ccccc1
IC50 [2]: > 5000 nM

CC(=O)NCCNc1nc(OCc2cccc(C#N)c2)nc(OCc2cccc(-c3ccccc3)c2C)n1
IC50 [2]: > 5000 nM
